{"source": "paper PMC3808079", "about": "(Oncogene, 2012)", "key": {"LN229 cells [1]": {"system": "LN229 cells", "assay": "Colony formation assay", "format": "cell-based, human", "details": "Figure 6e; for Colony numbers: drug alone, soft agar, 2 weeks", "how_it_was_run": "(§1)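 Soft-agar assay: 50 000 cells per well in 0.4% agar with 10% FBS in DMEM, plated over a 0.6% agar base, with test peptide, drug or vehicle. Combinations used various doses of the test peptide with TMZ or BCNU. Cells grew 2 weeks at 37 °C. Colonies were stained with MTT, counted and normalized to vehicle (%). Mean±s.d.; Student's t-test.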"}, "LN-Z308 cells [2]": {"system": "LN-Z308 cells", "assay": "Colony formation assay", "format": "cell-based, human", "details": "for Colony numbers: drug alone, soft agar, 2 weeks", "how_it_was_run": "as §1"}, "LN229 cells [3]": {"system": "LN229 cells", "assay": "Cell viability assay", "format": "cell-based, human"}, "LN-Z308 cells [4]": {"system": "LN-Z308 cells", "assay": "Cell viability assay", "format": "cell-based, human", "how_it_was_run": "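Cells (5 × 10^3/well) grown in DMEM/10% FBS were seeded in 96-well plates. Next day, medium was replaced with fresh medium containing test peptides (50 μM) or vehicle, for 16 h at 37 °C. For combinations, cells got various concentrations of the test peptide with TMZ (25 μM) or BCNU (50 μM). Viability was read by MTT. Mean±s.d., 3–4 independent experiments; Student's t-test.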"}, "PIKE-A/Akt interaction [5]": {"biological_target": "T1, PIKE-A/Akt interaction (Homo sapiens, UniProt P31749+Q99490)", "T1 sequence (Q99490 1-836 isoform Q99490-2)": "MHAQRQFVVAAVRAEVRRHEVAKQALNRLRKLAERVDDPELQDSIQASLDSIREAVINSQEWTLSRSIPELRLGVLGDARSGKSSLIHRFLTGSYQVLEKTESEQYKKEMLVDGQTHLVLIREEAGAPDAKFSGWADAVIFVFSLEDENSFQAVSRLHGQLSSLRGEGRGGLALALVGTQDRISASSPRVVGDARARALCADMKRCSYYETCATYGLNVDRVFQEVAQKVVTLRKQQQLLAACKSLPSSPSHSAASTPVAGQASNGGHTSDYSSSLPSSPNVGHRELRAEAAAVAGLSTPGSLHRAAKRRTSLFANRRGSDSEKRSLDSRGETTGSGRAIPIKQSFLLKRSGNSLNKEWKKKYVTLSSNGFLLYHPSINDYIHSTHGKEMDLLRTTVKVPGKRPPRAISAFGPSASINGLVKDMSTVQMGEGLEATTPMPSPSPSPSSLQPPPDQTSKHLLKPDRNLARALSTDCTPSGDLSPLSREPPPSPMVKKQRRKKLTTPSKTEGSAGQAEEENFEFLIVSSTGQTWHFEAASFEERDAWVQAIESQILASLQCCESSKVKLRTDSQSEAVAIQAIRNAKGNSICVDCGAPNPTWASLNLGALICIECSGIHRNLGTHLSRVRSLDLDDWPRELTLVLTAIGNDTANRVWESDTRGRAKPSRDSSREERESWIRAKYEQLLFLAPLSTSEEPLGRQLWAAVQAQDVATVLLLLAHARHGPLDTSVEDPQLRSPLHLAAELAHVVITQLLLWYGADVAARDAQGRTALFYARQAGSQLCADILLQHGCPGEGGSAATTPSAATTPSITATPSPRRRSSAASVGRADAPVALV", "T1 sequence (P31749 whole entry)": "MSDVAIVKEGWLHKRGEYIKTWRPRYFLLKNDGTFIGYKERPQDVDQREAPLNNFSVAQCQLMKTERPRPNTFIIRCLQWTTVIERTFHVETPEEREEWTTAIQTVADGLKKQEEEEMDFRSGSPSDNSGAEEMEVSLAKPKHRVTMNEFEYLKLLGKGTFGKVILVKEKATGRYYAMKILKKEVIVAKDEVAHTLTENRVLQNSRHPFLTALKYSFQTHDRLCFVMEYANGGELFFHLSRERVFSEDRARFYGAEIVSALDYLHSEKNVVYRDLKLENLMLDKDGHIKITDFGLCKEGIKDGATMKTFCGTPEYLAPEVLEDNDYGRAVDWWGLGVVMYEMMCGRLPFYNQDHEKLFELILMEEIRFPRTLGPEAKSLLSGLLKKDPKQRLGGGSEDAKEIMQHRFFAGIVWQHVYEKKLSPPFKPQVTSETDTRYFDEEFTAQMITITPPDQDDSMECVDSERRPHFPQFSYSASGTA", "assay": "In vitro binding assay, GST-PIKE-A", "details": "short synthetic peptides; Figure 5b", "how_it_was_run": "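Purified recombinant GST-PIKE-A (a.a. 1–356) was bound to glutathione beads and incubated, with test peptides, with lysates of HEK293 cells transfected with HA-Akt, 3 h at 4 °C. Bead-bound proteins were run on 10% SDS-PAGE and immunoblotted with anti-HA. GST proteins were verified by Coomassie staining.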"}, "LN229 cells [6]": {"system": "LN229 cells", "assay": "Transwell", "format": "cell-based, human", "details": "synthetic peptide 50 μM, 16 h, Figure 6c", "how_it_was_run": "(§2)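 Cells (1 × 10^5/well) were seeded in six-well plates and treated with test peptides (50 μM) for 16 h. Invasion through Matrigel was measured in a transwell system (8 μm pore polycarbonate membrane). Mean±s.d. of 3–4 independent experiments; Student's t-test.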"}, "LN-Z308 cells [7]": {"system": "LN-Z308 cells", "assay": "Transwell", "format": "cell-based, human", "details": "synthetic peptide 50 μM, 16 h, Figure 6c", "how_it_was_run": "as §2"}, "PIKE-A/Akt interaction [8]": {"biological_target": "T1, PIKE-A/Akt interaction", "assay": "ELISA-based protein interaction assay", "format": "binding", "details": "peptide 10 μM; Figure 5c"}, "[9]": {"system": "Akt signaling in LN-Z308 cells", "assay": "Immunoblotting of Akt phosphorylation and downstream signaling", "format": "cell-based, human", "details": "peptide-treated cell lysates, dose-dependent, immunoblot, Figure 7b"}, "PIKE-A/Akt interaction [10]": {"biological_target": "T1, PIKE-A/Akt interaction", "format": "binding", "how_it_was_run": "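HEK293 cells were co-transfected with GST-PIKE-A and HA-Akt. After 40 h, lysates were collected and GST-PIKE-A was pulled down on glutathione beads in the presence of test peptides. Bound HA-Akt was detected by anti-HA immunoblot. GST-PIKE-A was verified with anti-GST-HRP.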"}, "LN-Z308 cells [11]": {"system": "LN-Z308 cells", "assay": "Cell migration, wound-healing assay", "format": "cell-based, human", "details": "synthetic peptide 50 μM, 10 h, Figure 6b", "how_it_was_run": "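LN-Z308 monolayers were grown to confluence in six-well plates and scratched with a pipette tip, then washed to remove nonadherent cells. Medium containing test peptides (50 μM) or DMSO was added at 0 h, and cells were incubated 10 h. Wound area was imaged by light microscopy. % wound healed = 100-[(final area/initial area) × 100%]. Mean±s.d. of three or four independent experiments; Student's t-test.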"}, "[12]": {"system": "PIKE-A/Akt interaction in HEK293 cells", "assay": "GST pull-down from co-transfected HEK293 cells treated with synthetic peptides", "format": "cell-based", "details": "sp2 50 μM, Figure 5f", "how_it_was_run": "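HEK293 cells were co-transfected with GST-PIKE-A and HA-Akt, then treated with 50 μM test peptide in culture medium for various times up to 24 h. GST-PIKE-A was pulled down on glutathione beads, and associated HA-Akt was detected by anti-HA immunoblot.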"}, "[13]": {"details": "synthetic peptide 50 μM, 16 h, Figure 6a"}, "[14]": {"details": "sp2 various concentrations + TMZ 25 μM, 16 h, Figure 6d"}, "[15]": {"details": "various concentrations of sp2, 16 h, Figure 6d"}}, "note": "Ends that are not written are not given here."}
{"compound": "O=NN(CCCl)C(=O)NCCCl", "note": "[BCNU, Carmustine, reference compound]", "values": [{"measurement": "Colony numbers", "setting": "LN229 cells [1]", "result": "decreased the colony numbers"}, {"measurement": "Colony numbers", "setting": "LN-Z308 cells [2]; Figure 6e", "result": "decreased the colony numbers"}, {"measurement": "Cell viability (MTT)", "setting": "LN229 cells [3]; BCNU 50 μM, 24 h, after 40 h plasmid transfection, Figure 4c", "result": "reduced cell viability regardless of peptide transfection"}]}
{"compound": "Cn1nnc2c(C(N)=O)ncn2c1=O", "note": "[TMZ, temozolomide, reference compound]", "values": [{"measurement": "Colony numbers", "setting": "LN229 cells [1]", "result": "decreased the colony numbers"}, {"measurement": "Colony numbers", "setting": "LN-Z308 cells [2]; Figure 6e", "result": "decreased the colony numbers"}, {"measurement": "Cell viability (MTT)", "setting": "LN229 cells [3]; TMZ 25 μM, 16 h, Figure 6d", "result": "potently decreased"}, {"measurement": "Cell viability (MTT)", "setting": "LN229 cells [3]; TMZ 25 μM, 24 h, compared with vehicle, Figure 4c", "result": "modest effect in repressing LN229 cell viability"}, {"measurement": "Cell viability (MTT)", "setting": "LN-Z308 cells [4]; TMZ 25 μM, 16 h, Figure 6d", "result": "potently decreased"}]}
{"compound": "DARSG [sp4]", "values": [{"measurement": "Interaction between a fragment of PIKE-A (1–356 a.a.) and Akt", "setting": "PIKE-A/Akt interaction [5]", "result": "decreased the interaction"}, {"measurement": "Invasive activity", "setting": "LN229 cells [6]", "result": "did not significantly affect"}, {"measurement": "Invasive activity", "setting": "LN-Z308 cells [7]", "result": "did not significantly affect"}, {"measurement": "Disruption of the interaction between PIKE-A and Akt (ELISA, RLU)", "setting": "PIKE-A/Akt interaction [8]", "result": "failed to block the PIKE-A/Akt interaction"}, {"measurement": "Cell viability (MTT)", "setting": "LN-Z308 cells [4]; [13]", "result": "no effect"}, {"measurement": "Akt T308 and S473 phosphorylation", "setting": "[9]", "result": "no effect on Akt phosphorylation"}]}
{"compound": "DARSGKSSLIHRFLTGSYQ [PP2]", "values": [{"measurement": "Inhibition of the PIKE-A/Akt interaction, GST pull-down", "setting": "PIKE-A/Akt interaction [10]; peptide up to 10 μM, Figure 2f", "result": "did not demonstrate an inhibitory effect"}, {"measurement": "Disruption of the interaction between PIKE-A and Akt (ELISA, RLU)", "setting": "PIKE-A/Akt interaction [8]", "result": "failed to block the PIKE-A/Akt interaction"}]}
{"compound": "LKKDPK [sp9]", "values": [{"measurement": "Interaction between a fragment of PIKE-A (1–356 a.a.) and Akt", "setting": "PIKE-A/Akt interaction [5]", "result": "decreased the interaction"}]}
{"compound": "PELRLGVL [sp2]", "values": [{"measurement": "Interaction between a fragment of PIKE-A (1–356 a.a.) and Akt", "setting": "PIKE-A/Akt interaction [5]", "result": "decreased the interaction"}, {"measurement": "Colony formation inhibitory effect of TMZ and BCNU on co-treatment with sp2", "setting": "LN229 cells [1]; sp2 + TMZ or BCNU", "result": "additive trend also applied"}, {"measurement": "Inhibitory effect on the PIKE-A/Akt interaction, GST pull-down", "setting": "PIKE-A/Akt interaction [10]; GST pull-down as in Figure 2, Figure 5e", "result": "inhibited the binding"}, {"measurement": "Invasive activity", "setting": "LN229 cells [6]", "result": "strongly inhibited the invasive activity"}, {"measurement": "Colony formation inhibitory effect of TMZ and BCNU on co-treatment with sp2", "setting": "LN-Z308 cells [2]; 50 μM sp2 + TMZ or BCNU, Figure 6e", "result": "substantially increased"}, {"measurement": "Colony formation, sp2", "setting": "LN-Z308 cells [2]; summary statement of Figure 6", "result": "strongly inhibits"}, {"measurement": "Invasive activity", "setting": "LN-Z308 cells [7]", "result": "strongly inhibited the invasive activity"}, {"measurement": "Cell viability (MTT), co-treatment of sp2 with TMZ", "setting": "LN229 cells [3]; [14]", "result": "inhibitory trend was similar"}, {"measurement": "Cell viability (MTT)", "setting": "LN229 cells [3]; [13]", "result": "not in LN229 cells"}, {"measurement": "Cell viability (MTT), sp2 alone", "setting": "LN229 cells [3]; [15]", "result": "not as evident as in LN-Z308 cells"}, {"measurement": "Cell migration", "setting": "LN-Z308 cells [11]", "result": "strongly inhibits"}, {"measurement": "Inhibition of PIKE-A binding to Akt at 24 h", "setting": "[12]; 24 h in cell culture medium", "result": "lost its suppressive activity"}, {"measurement": "Time at which inhibition of PIKE-A binding to Akt was seen", "setting": "[12]; time course", "result": 4, "unit": "h"}, {"measurement": "Time of peak inhibition of PIKE-A binding to Akt", "setting": "[12]; time course", "result": 16, "unit": "h"}, {"measurement": "Cell viability (MTT), co-treatment of sp2 with TMZ", "setting": "LN-Z308 cells [4]; [14]", "result": "additive effect"}, {"measurement": "Cell viability (MTT)", "setting": "LN-Z308 cells [4]; [13]", "result": "selectively decreased LN-Z308 cell viability"}, {"measurement": "Cell viability (MTT), sp2 alone", "setting": "LN-Z308 cells [4]; [15]", "result": "suppressive activity of sp2 on LN-Z308 cell viability, which occurred in a dose-dependent manner"}, {"measurement": "Akt T308 and S473 phosphorylation", "setting": "[9]", "result": "diminished"}]}
{"compound": "TGSYQ [sp6]", "values": [{"measurement": "Interaction between a fragment of PIKE-A (1–356 a.a.) and Akt", "setting": "PIKE-A/Akt interaction [5]", "result": "decreased the interaction"}, {"measurement": "Invasive activity", "setting": "LN229 cells [6]", "result": "did not significantly affect"}, {"measurement": "Invasive activity", "setting": "LN-Z308 cells [7]", "result": "did not significantly affect"}, {"measurement": "Cell viability (MTT)", "setting": "LN229 cells [3]; [13]", "result": "not in LN229 cells"}, {"measurement": "Disruption of the interaction between PIKE-A and Akt (ELISA, RLU)", "setting": "PIKE-A/Akt interaction [8]", "result": "failed to block the PIKE-A/Akt interaction"}, {"measurement": "Cell viability (MTT)", "setting": "LN-Z308 cells [4]; [13]", "result": "selectively decreased LN-Z308 cell viability"}]}
